# Test results taken from ChEMBL document CHEMBL1124846, “Synthesis, antiproliferative, and antiviral activity of certain 4-substituted and 4,5-disubstituted 7-[(1,3-dihydroxy-2-propoxy)methyl]pyrrolo[2,3-d]pyrimidines” (J Med Chem, 1990).
# Where “and” joins values, the source holds several entries; their conditions need not be identical. Identical values can stand only once.
# What was measured:
# Human betaherpesvirus 5 = assay: Inhibition of human cytomegalovirus (HCMV) in plaque reduction assay; type: functional, organism-based
# Method in brief: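 HCMV Towne strain (plaque-purified P0) plaque reduction in HFF monolayers in MEM(E) with 10% FBS. Inoculum held about 50 PFU, with compound dissolved in the overlay medium. IC50 came from linear regression of percent inhibition against log concentration, with ganciclovir or acyclovir positive controls in every set; two to five experiments.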
# [1] = Cytotoxic activity against HFF cells.; type: cell-based; conditions: Homo sapiens
# Method in brief: (§1)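 Cytotoxicity was scored visually in uninfected HFF or BSC-1 monolayers within the plaque-reduction assays. Drug-induced cytopathology was read at 35- and 60-fold magnification on a 0 to 4+ scale on the day plaques were stained and counted.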
# L1210 [2] = assay: In vitro inhibition of L1210 cell growth.; type: functional, Mus musculus; set-up: concentration or dose not given beside the values
# Method in brief: (§2)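 Murine L1210 leukemia cells in static suspension culture in Fischer's medium with compound for 4 days. Growth rate is the ratio of control to treated population doubling time; where the rate changed, the final rate was used. IC50 is the concentration giving 50% of control growth rate; single-concentration value at 100 μM.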
# Human alphaherpesvirus 1 [3] = assay: Inhibition of herpes simplex virus (HSV-1) in plaque reduction assay; type: functional, organism-based
# Method in brief: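 HSV-1 S-148 strain plaque reduction in BSC-1 monkey kidney monolayers, with about 100 PFU inoculum and compound dissolved in the overlay medium. IC50 came from linear regression of percent inhibition against log concentration, with a positive control in each set.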
# L1210 [4] = assay: In vitro inhibition of L1210 cell growth to half of the control rate; type: functional, cell-based; conditions: Mus musculus; method in brief: as §2
# [5] = Cytotoxic activity against BSC cells; type: cell-based; conditions: Cercopithecidae; method in brief: as §1
# Human alphaherpesvirus 1 [6] = assay: Inhibition of herpes simplex virus (HSV-1) in yield reduction assay; type: functional, organism-based
# Neoplastic cell line = assay: Cytotoxic activity against KB cells.; type: cell-based; conditions: Homo sapiens
# Method in brief: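 KB cells (human oral epidermoid carcinoma) grown in MEM(H) with 5% FBS. Compound effect on incorporation of radiolabelled precursors into DNA, RNA and protein was measured. IC50s came from linear regression of percent inhibition against log concentration, and the three IC50s were averaged.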
SMILES,IC50 (Human betaherpesvirus 5; Human betaherpesvirus 5),IC50 [1],Activity (L1210 [2]),IC50 (Human alphaherpesvirus 1 [3]),IC50 (Human betaherpesvirus 5),IC50 (L1210 [4]),IC50 [5],IC90 (Human alphaherpesvirus 1 [6]),IC50 (Neoplastic cell line)
OCC(CO)OCn1ccc2c(NO)ncnc21,> 100 µM,> 100 µM,100%,–,–,–,–,–,–
OCC(CO)OCn1cc(I)c2c(NO)ncnc21,–,> 100 µM,11%,30 µM,18 µM and 3.2 µM,39 µM,–,–,–
OCC(CO)OCn1cc(Cl)c2c(NO)ncnc21,–,> 100 µM,41%,–,56 µM and 24 µM and 50 µM,75 µM,–,–,–
Nc1ncnc2c1c(Cl)cn2COC(CO)CO,9.8 µM,> 100 µM,6%,16 µM,8 µM,2.3 µM,> 100 µM,22 µM,> 100 µM
